The values below come from paper PMC8081378 (Mutagenesis, 2019).

SMILES strings stand for the structures.

Format in all cases: cell-based, human
For data set [1], the system named is EpiDerm™ skin tissues. In words: skin comet assay in EpiDerm skin tissues. The note with it: single 3 h treatment, doses ≥2 µg/cm^2, keratinocytes, data not shown.
Data set [2] concerns EpiDerm™ skin tissues. In words: cytotoxicity in the RSMN assay. The method in brief:
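Skin tissues received test compound topically in 10 µl (16 µl/cm²) acetone, two or three times at 24 h intervals, in triplicate alongside solvent controls. Tissues were washed in DPBS, then DPBS-EDTA, and trypsinised (0.25% trypsin–0.02% EDTA, 15 min, 37°C) into single-cell suspensions. Viable cell count came from AO/DAPI staining with an automated counter, and % BN from AO staining over 500 cells/tissue. Both were expressed relative to solvent control; excessive cytotoxicity was a 55 ± 5 % reduction.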

Data set [3] concerns Phenion®FT skin tissues. In words: 3D skin comet assay. As to conditions: for % tail DNA vs SC + APC: three treatments over 48 h in the presence of APC.
The test system of data set [4] is EpiDerm™ skin tissues. In words: reconstructed skin micronucleus.
Data set [5] concerns Phenion®FT skin tissues. In words: cytotoxicity in the skin comet assay. The gist of the method: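 Full-thickness tissues were cultured at the air–liquid interface (37°C, 5% CO₂). They were treated in triplicate with test compound ± APC in acetone (16 µl/cm²), either three times (48, 24 and 3 h) or once for 3 h. Afterwards, culture medium was kept at 4°C for adenylate kinase release. About 25% of each tissue was snap-frozen, homogenised in cold DPBS, heated (105°C, 5 min) and centrifuged; ATP was measured in the supernatant with a kit. Both measures were expressed relative to solvent control (100%).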

Data set [6] deals with Phenion®FT skin tissues. In words: DNA adduct formation by TLC 32P-postlabelling assay.

As for `CC(=O)N(O)c1ccc2c(c1)Cc1ccccc1-2` [N-OH-2-AAF, N-hydroxy-2-acetylaminofluorene], the “DNA damage in the skin comet assay” value in the data set on EpiDerm™ skin tissues [1] is “highly significant dose-dependent increase in DNA damage”. Further, the “dose that exceeded the cytotoxicity threshold by % BN” value in the data set with EpiDerm™ skin tissues [2] (two or three treatments over 48 h or 72 h) came to 0.8 µg/cm^2. Besides, the “% tail DNA” value with Phenion®FT skin tissues [3] (single 3 h treatment, 4 µg/cm^2, keratinocytes and fibroblasts) is on record as “significantly increased the % tail DNA”. The “DNA damage (% tail DNA) in the presence of APC vs compound alone” value with Phenion®FT skin tissues [3] (single 3 h treatment, 1 and 4 µg/cm^2, both cell types) was “further amplified”. The “DNA damage in the RSMN assay (% MN-BN)” value is “did not cause a significant increase in DNA damage” in the data set with EpiDerm™ skin tissues [4] (three treatments over 72 h, doses up to 0.8 µg/cm^2) and “did not cause a significant increase in DNA damage” with EpiDerm™ skin tissues [4] (two treatments over 48 h, doses up to 0.8 µg/cm^2).

With `C[C@@]1(CO)[C@H](O)CC[C@@]2(C)[C@H]1CC[C@H]1C[C@@H]3C[C@@]12CC[C@]3(O)CO` [APC, aphidicolin], the “DNA damage (% tail DNA) vs SC group alone” value in the data set with Phenion®FT skin tissues [3] (APC alone, 5 µg/ml in medium 4 h before end of incubation) was “small non-significant increase in DNA damage”.

Consider `CC(=O)Nc1ccc2c(c1)Cc1ccccc1-2` [2-AAF, 2-acetylaminofluorene], for which the “dose that exceeded the % ATP cytotoxicity threshold” value in the data set with Phenion®FT skin tissues [5] (three treatments over 48 h with APC) was 75 µg/cm^2. Moreover, the “increase of adduct levels after multiple exposures over 48 h vs 3 h treatment” value in the data set with Phenion®FT skin tissues [6] (multiple exposures over 48 h) is above 10 fold. Also, the “2-AAF-derived DNA adducts” value in the data set on Phenion®FT skin tissues [6] (single 3 h treatment, 50 and 150 µg/cm^2) was “minimal, but detectable”. Also, in the data set on Phenion®FT skin tissues [6] (three treatments over 48 h), the “DNA adduct level (RAL), up to” value is ~ 10 adducts per 10^8 nucleotides. Besides, the “DNA adduct levels in the presence of APC” value in the data set with Phenion®FT skin tissues [6] (three-treatment protocol, 150 µg/cm^2, with APC) is listed as “additional, but non-significant increase”. Also, the “% tail DNA vs SC + APC” value is listed as “significant increase in the % tail DNA” in the data set with Phenion®FT skin tissues [3] (fibroblasts, both experiments, all doses tested) and “only statistically significant in one experiment” with Phenion®FT skin tissues [3] (keratinocytes, at 75 µg/cm^2). Moreover, the “DNA damage in the RSMN assay (% MN-BN)” value with EpiDerm™ skin tissues [4] (topical, three doses over 72 h, up to 96 µg/cm^2) was “did not significantly increase DNA damage”. The “MN formation (% MN-BN)” value in the data set with EpiDerm™ skin tissues [4] (topical, two times over a 48-h period, doses up to 140 µg/cm^2, vs SC) was “did not result in a significant increase in MN formation”.

For the compound `ONc1ccc2c(c1)Cc1ccccc1-2` [N-OH-2-AF, N-hydroxy-2-aminofluorene], the “cytotoxicity (% AK, % ATP)” value in the data set on Phenion®FT skin tissues [5] (single 3 h treatment in the presence of APC) is recorded as “absence of excessive cytotoxicity”. Besides, the “cytotoxicity by % VCC” value in the data set with EpiDerm™ skin tissues [2] (three treatments over 72 h, highest dose 1.3 µg/cm^2) is recorded as “approached the cytotoxicity threshold for % VCC at the highest dose”. Besides, the “level of DNA adducts compared with N-OH-2-AAF at the same dose” value in the data set on Phenion®FT skin tissues [6] (single 3 h treatment, 1 µg/cm^2) is “not significantly different”. The “potency in the skin comet assay compared with N-OH-2-AAF” value in the data set with Phenion®FT skin tissues [3] (single 3 h treatment) is recorded as “more potent”. Besides, in the data set on Phenion®FT skin tissues [3] (single 3 h treatment, 1 µg/cm^2, keratinocytes and fibroblasts), the “near maximal level of DNA damage” value is 60–80 % tail DNA. In addition, the “DNA damage (% tail DNA) in the presence of APC” value with Phenion®FT skin tissues [3] (single 3 h treatment, all three doses, both cell types) is “further amplified and reached near maximal levels”. For the same compound, the “DNA damage (% tail DNA)” value with Phenion®FT skin tissues [3] (single 3 h treatment, doses of 0.25–4 µg/cm^2, keratinocytes and fibroblasts) was “robust, dose-responsive increase in DNA damage”. In addition, the “micronuclei in the RSMN assay (% MN-BN)” value with EpiDerm™ skin tissues [4] (three treatments over 72 h, at the two highest doses 0.85 and 1.3 µg/cm^2, P < 0.01) is on record as “significant change in micronuclei”. Besides, the “MN formation (% MN-BN)” value in the data set on EpiDerm™ skin tissues [4] (two treatments over 48 h, up to 1.3 µg/cm^2) was “did not significantly increase MN formation”.
